In ChEMBL document CHEMBL3286209, “Synthesis and biological activities of novel pleuromutilin derivatives with a substituted thiadiazole moiety as potent drug-resistant bacteria inhibitors” (J Med Chem, 2014) one finds MIC and zone of inhibition data, which are given here for 5 molecules.

The structures appear in SMILES notation. ≈ marks a conversion by molar mass, not a printed value.

Type in all cases: functional
Experiment [1] concerns Staphylococcus epidermidis. The experiment in a line: Antibacterial activity against methicillin-resistant Staphylococcus epidermidis after 48 hrs by agar dilution method. The method, boiled down: (§1)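 Agar dilution per NCCLS using clinical isolates. Compound DMSO/water solutions are 2-fold serially diluted in water, then mixed 1:10 into hot Mueller–Hinton agar. Inocula come from blood slants, adjusted to about 10⁵−10⁶ cfu/mL in 0.90% saline, and spotted at 10 μL. Plates incubated at 36.5 °C for 48 h. MIC is the lowest concentration giving complete growth inhibition. Run in triplicate at pH 7.40.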
For orientation: In agar dilution the substance is mixed into plates at graded concentrations.

The test system of experiment [2] is Staphylococcus epidermidis. The experiment can be described thus: Antibacterial activity against methicillin-resistant Staphylococcus epidermidis at 320 ug/ml after 24 hrs by Oxford cup assay. The settings on record: read-out: IZ. The method, boiled down:
(§2)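 Oxford cup diffusion using clinical isolates. Inocula are made in 0.9% saline to a McFarland standard and spread on nutrient agar. […] Inhibition zone diameter is measured after 24 h at 37 °C. Run in triplicate.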

Experiment [3] deals with Escherichia coli. The experiment can be described thus: Antibacterial activity against Escherichia coli at 160 ug/ml after 24 hrs by Oxford cup assay. Conditions: read-out: IZ. The gist of the method: (§3)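 Oxford cup diffusion: saline inoculum set by McFarland standard, spread on nutrient agar plates. […] Inhibition zone measured after 24 h at 37 °C; triplicate.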
Experiment [4] deals with Streptococcus agalactiae. The experiment in a line: Antibacterial activity against Streptococcus agalactiae at 160 ug/ml after 24 hrs by Oxford cup assay. Conditions: read-out: IZ. The gist of the method: as §3
Experiment [5] has as its system Staphylococcus epidermidis. The experiment in a line: Antibacterial activity against methicillin-resistant Staphylococcus epidermidis at 160 ug/ml after 24 hrs by Oxford cup assay. Conditions: read-out: IZ. The gist of the method:
as §2

Experiment [6] deals with Staphylococcus aureus. The experiment in a line: Antibacterial activity against methicillin-resistant Staphylococcus aureus at 160 ug/ml after 24 hrs by Oxford cup assay. The settings on record: read-out: IZ. The gist of the method: as §2
The test system of experiment [7] is Staphylococcus aureus. The experiment can be described thus: Antibacterial activity against methicillin-resistant Staphylococcus aureus at 320 ug/ml after 24 hrs by Oxford cup assay. The settings on record: read-out: IZ. The gist of the method:
as §2

Experiment [8] deals with Escherichia coli. The experiment in a line: Antibacterial activity against Escherichia coli at 320 ug/ml after 24 hrs by Oxford cup assay. The settings on record: read-out: IZ. The gist of the method: as §3
The test system of experiment [9] is Streptococcus agalactiae. The experiment can be described thus: Antibacterial activity against Streptococcus agalactiae at 320 ug/ml after 24 hrs by Oxford cup assay. Conditions: read-out: IZ. The gist of the method:
as §3

In experiment [10] the test system is Escherichia coli. The experiment can be described thus: Antibacterial activity against Escherichia coli after 48 hrs by agar dilution method. The gist of the method:
(§4)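 Agar dilution per NCCLS on Mueller–Hinton agar; compound in DMSO/water, 2-fold serial dilutions in distilled water, 2 mL dilution mixed into 18 mL hot agar. Clinical isolates from blood slants, adjusted to about 10⁵−10⁶ cfu/mL in 0.90% saline; 10 μL spotted. Incubated 36.5 °C for 48 h; MIC = lowest concentration giving complete growth inhibition. Triplicate runs.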

In experiment [11] the test system is Staphylococcus aureus. The experiment can be described thus: Antibacterial activity against methicillin-resistant Staphylococcus aureus after 48 hrs by agar dilution method. The method, boiled down: as §1
Experiment [12] concerns Streptococcus agalactiae. The experiment in a line: Antibacterial activity against Streptococcus agalactiae after 48 hrs by agar dilution method. The method, boiled down: as §4

In the case of `C=C[C@]1(C)C[C@@H](OC(=O)CSc2nnc(NC(=O)c3cccc(N)c3)s2)[C@]2(C)[C@H](C)CC[C@]3(CCC(=O)[C@H]32)[C@@H](C)[C@@H]1O`, the MIC – broadly, the least concentration at which growth counts as inhibited – is 0.5 µg/mL (≈ 0.816 µM) in experiment [1], 16 µg/mL (≈ 26.1 µM) in [10], 0.25 µg/mL (≈ 0.408 µM) in experiment [11] and 0.25 µg/mL (≈ 0.408 µM) in experiment [12]. Further, the zone of inhibition at 320 µg/mL amounted to 17.8 mm in [2], 19.2 mm in [7], 13.7 mm in experiment [8] and 18.4 mm in experiment [9]. The zone of inhibition at 160 µg/mL in [3] was 12.7 mm; in experiment [4], 17.4 mm; in experiment [5] it was 16.1 mm; in experiment [6] it was 17.5 mm.

Regarding `C=C[C@]1(C)C[C@@H](OC(=O)CSc2nnc(NC(=O)c3cccc(Cl)c3)s2)[C@]2(C)[C@H](C)CC[C@]3(CCC(=O)[C@H]32)[C@@H](C)[C@@H]1O`, the minimal inhibitory concentration (MIC) in experiment [1] turned out to be 2 µg/mL (≈ 3.16 µM); in experiment [10], 32 µg/mL (≈ 50.6 µM); in [11] it was 2 µg/mL (≈ 3.16 µM); in experiment [12], 2 µg/mL (≈ 3.16 µM). Moreover, the zone of inhibition at 320 µg/mL in experiment [2] is 15 mm; in experiment [7], 14.7 mm; in experiment [8], 12.6 mm; in [9], 13.5 mm. Moreover, the zone of inhibition at 160 µg/mL in experiment [3] turned out to be 11.7 mm; in [4] it was 12.7 mm; in [5], 12.9 mm; in [6], 13.4 mm.

On to `C=C[C@]1(C)C[C@@H](OC(=O)CSc2nnc(NC(=O)c3ccc(N)cc3)s2)[C@]2(C)[C@H](C)CC[C@]3(CCC(=O)[C@H]32)[C@@H](C)[C@@H]1O`, for which the MIC in experiment [1] turned out to be 1 µg/mL (≈ 1.63 µM); in experiment [10] it was 16 µg/mL (≈ 26.1 µM); in experiment [11], 2 µg/mL (≈ 3.26 µM); in experiment [12] it was 2 µg/mL (≈ 3.26 µM). In addition, the zone of inhibition at 320 µg/mL in experiment [2] worked out at 14.8 mm; in experiment [7] it was 13.2 mm; in [8], 12.2 mm; in experiment [9], 14 mm. Further, the zone of inhibition at 160 µg/mL in experiment [3] was determined as 10.7 mm; in experiment [4], 12.3 mm; in experiment [5] it was 12.1 mm; in experiment [6], 11.4 mm.

Turning to `C=C[C@]1(C)C[C@@H](OC(=O)CSc2nnc(NC(=O)c3ccccc3N)s2)[C@]2(C)[C@H](C)CC[C@]3(CCC(=O)[C@H]32)[C@@H](C)[C@@H]1O`, the MIC in experiment [1] was determined as 2 µg/mL (≈ 3.26 µM); in [10], 16 µg/mL (≈ 26.1 µM); in experiment [11] it was 4 µg/mL (≈ 6.53 µM); in experiment [12], 4 µg/mL (≈ 6.53 µM). Further, the zone of inhibition at 320 µg/mL in experiment [2] worked out at 15.2 mm; in [7] it was 15.5 mm; in experiment [8] it was 11.3 mm; in experiment [9], 13.8 mm. Besides, the zone of inhibition at 160 µg/mL in experiment [3] turned out to be 10.1 mm; in [4], 12.4 mm; in [5] it was 12.2 mm; in experiment [6], 12.9 mm.

On to `C=C[C@]1(C)C[C@@H](OC(=O)CSCCN(CC)CC)[C@]2(C)[C@H](C)CC[C@]3(CCC(=O)[C@H]32)[C@@H](C)[C@@H]1O` [TIAMULIN], for which the MIC was 2 µg/mL (≈ 4.05 µM) in experiment [1], 16 µg/mL (≈ 32.4 µM) in experiment [10], 0.5 µg/mL (≈ 1.01 µM) in experiment [11] and 0.5 µg/mL (≈ 1.01 µM) in experiment [12]. In addition, the zone of inhibition at 320 µg/mL in experiment [2] came out at 15.6 mm; in experiment [7] it was 17.2 mm; in experiment [8] it was 15.8 mm; in [9], 16.1 mm. Also, the zone of inhibition at 160 µg/mL was found to be 13.6 mm in experiment [3], 14.6 mm in [4], 13.9 mm in experiment [5] and 16.9 mm in [6].
